SIRT5 block – sirtuin-5 (human) deacylase inhibition | Q9NXA8 | Purified SirT5, succinyl-peptide AMC, trypsin-coupled fluorescence | inhibition, % at 15 µM | 330,000 compounds, 1.1% hits | AID 652115; in the data active = inhibition above about 15%
FGF22 binding – shifts melting point of recombinant human FGF22; Q9HCT0; recombinant FGF22 thermal shift, SYPRO orange fluorescence; percent of sucrose octasulfate shift, DMSO zero; activity (Tm shift, normalised), % at 9.99 µM; 340,000 compounds, 1.5% hits; AID 651658;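 active = mean Tm shift, scaled 0 neutral to 100 positive control, at about 1.3% or above, every replicate too, limit read from the data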
E-sel inducer – induces E-selectin expression in human endothelial cells; P16581; HUVEC E-selectin immunofluorescence imaging; normalized: neutral wells 0, TNF-alpha wells 100; activation, % at 7.58 µM; 260,000 compounds, 0.37% hits; AID 686992;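 active = mean E-selectin-positive cell signal at least 10% of the positive control, reached in at least 60% of replicates, without over 20% cell loss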
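Material: HUVEC primary endothelial cells; Amount: 3,000 cells per well; Dosing: single concentration; Medium: EGM-2 growth medium on 0.1% gelatin-coated wells; Read-out basis: percent E-selectin-positive cells; Signal: immunofluorescence imaging; Control set: TNF-alpha, DMSO.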
C2C12 statin – suppressors of simvastatin-induced myotoxicity in C2C12 myotubes; rescue of ATP level, % at 7.49 µM; ATP luminescence, 48 h; scaled: DMSO 0, geranylgeraniol control 100; AID 602340; 330,000 compounds, 0.78% hits;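 active = mean ATP rescue above about 67%, or every replicate alone reaching that limit, limit read from the data, passing the limit was not always enough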;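 note: myotubes were challenged with 10 µM simvastatin during compound exposure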
FN deposit inh – fibronectin deposition inhibition | AH1F fibroblasts, Alexa488-fibronectin deposition fluorescence, overnight | inhibition, % at 12.6 µM | 350,000 compounds, 0.086% hits;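 active = mean inhibition across replicates of 30% or more, regardless of how many single replicates reach that level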;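 note: positive control wells lacked labelled fibronectin entirely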
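test system = AH1F fibroblasts assembling fluorescent fibronectin matrix | quantity = 10000 AH1F cells per well | buffer or medium = DMEM plus 2% serum, read in PBS | doses = single dose, pinned | incubation = 1 h cell attachment, overnight exposure to compound and label | detection = fluorescence at 485 nm excitation, 525 nm emission | read-out basis = inhibition from reduced deposited-fibronectin fluorescence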
Ecoli rRNA inh – selective bacterial rRNA inhibition in E. coli; E. coli WT GFP vs humanized-ribosome RFP mutants, fluorescence, 24 h; hits give low values; DMSO median 0, no signal -100; GFP signal change (wild-type ribosome), % (test concentration not listed); 350,000 compounds, 1.6% hits; AID 720706;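 active = significant combined selectivity score with lowered wild-type GFP, culture density cut under 30%, mutant RFP and density less affected; inactive = any of these conditions unmet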
An asterisk follows results filed as active; / = no result shown. Shown are actives, neighbours in structure and some others; about 4% of the full set was active somewhere.

SMILES	SIRT5 block	FGF22 binding	E-sel inducer	C2C12 statin	FN deposit inh	Ecoli rRNA inh
COc1ccc(NC(=O)Nc2cccc3c2O[C@H](CN(C)Cc2ccc(Oc4ccccc4)cc2)[C@H](C)CN([C@H](C)CO)C3=O)cc1	14	0	-2	-16	/	0
CC(C)C(=O)Nc1ccc2c(c1)C(=O)N(C)[C@@H]1CC[C@H](CC(=O)O)O[C@@H]1CO2	5	0	0	11	29	2
CCOC(=O)C1=C(C)NC(SCc2cc(=O)[nH][nH]2)=C(C#N)C1c1cccs1 (configuration not stated)	20*	1	/	-21	/	0
COC(=O)C1=C(C)N(Cc2ccc(F)cc2)C(=S)NC1c1cccc(OC)c1 (configuration not stated)	-1	0	2	/	7	-22*
COc1ccc(-c2ccc(C(=O)O)c(=O)[nH]2)cc1	-37	44*	0	6	1	7
CCCC1c2ccsc2CCN1C(=S)NC (configuration not stated)	-5	0	/	/	-5	-36*
COc1ccc2c3c([nH]c2c1)[C@H](CO)N(C(=O)NC(C)C)CC31CN(C(=O)NC(C)C)C1	1	0	1	/	/	3
O=c1oc(-c2cccc(Cl)c2)nc2c1cnn2-c1ccccc1	/	/	/	-2	2	/
COc1ccc(NC(=O)CC2C(=O)N(C)C(=S)N2CCc2ccc(F)cc2)cc1 (configuration not stated)	-2	0	0	33	-8	/
Cc1sc(NC(=O)CCCC(=O)O)c(C(N)=O)c1-c1ccccc1	0	43*	/	/	/	-5
CS(=O)(=O)N1Cc2cc(C(=O)O)nc(-c3cccc(-c4ccccc4F)c3)c2[C@@H]1CCO	/	/	0	/	-10	2
COc1cc(/C=C(\CC(=O)O)c2nc3ccccc3s2)cc(OC)c1O	3	43*	/	13	-9	-28
COc1ccc(C2CC(C(F)(F)F)n3nc(C(=O)NCCN4CCOCC4)cc3N2)cc1 (configuration not stated)	/	/	/	90*	-2	/
COc1ccc(CCNS(=O)(=O)c2cccs2)cc1	/	/	/	128*	2	/
C[C@@H]1CCCCO[C@H](CN(C)C(=O)CCC(F)(F)F)[C@@H](C)CN([C@@H](C)CO)C(=O)c2cc(NC(=O)C3CCCCC3)ccc2O1	18*	0	1	/	-6	-1
O=C(O)c1ccccc1NS(=O)(=O)c1ccc(N/N=C/c2cccc(O)c2O)c([N+](=O)[O-])c1	13	0	0	2	1	/
O=C(NCC[C@@H]1CC[C@H](NS(=O)(=O)c2cccc(F)c2)[C@H](CO)O1)C1CCCCC1	-3	0	0	0	-8	-2
O=C(COC(=O)c1ccccc1[N+](=O)[O-])NNC(=O)c1cccs1	1	0	0	/	/	6
O=C(N[C@H]1CC[C@H](CCn2cc(Cc3ccccc3)nn2)O[C@@H]1CO)c1ccccn1	-2	0	0	12	-10	-2
O=C(CSc1ncn(-c2ccccc2)n1)Nc1ccc2c(c1)OCO2	/	/	/	4	-5	/
COCCn1c(Cc2cccn2C)nnc1SCC(=O)NCc1ccc2c(c1)OCO2	2	44*	/	/	-1	/
O=C1C(Sc2ccccc2)=C[C@@]2(O)CC[C@@H](O)[C@]1(Sc1ccccc1)[C@H]2O	/	0	0	/	-27	-23*
C[C@H](CO)N1C[C@H](C)[C@H](CN(C)C(=O)Nc2ccccc2)Oc2ccc(NC(=O)Nc3cccc4ccccc34)cc2C1=O	-2	0	1	22	/	-2
CCOc1ccccc1N1CCN(C(=O)c2ccccc2OCc2c(C)noc2C)CC1	1	0	/	1	0	-16*
Cc1noc(C)c1NC(=O)N(C)C[C@H]1OCCCC[C@@H](C)Oc2ccc(NC(=O)Nc3ccc(C(F)(F)F)cc3)cc2C(=O)N([C@H](C)CO)C[C@@H]1C	17*	-1	1	-1	-10	1
CCOC(=O)C1(Cc2ccc(Cl)cc2)CCN(C(=O)c2sc(C)nc2C)CC1	0	0	0	/	12	-15
CC(=O)NC[C@H]1[C@@H](c2ccc(-c3ccccc3F)cc2)[C@@H](CO)N1CCC(F)(F)F	0	/	0	/	-17	-4
O=C(N/N=C/c1cccnc1)c1ccc(CN2c3cccc4cccc(c34)S2(=O)=O)cc1	-7	0	6	-5	-2	-18*

High-throughput results from PubChem.
